Reference: PMC6049601 (International Journal of Nanomedicine, 2018)

How the values were obtained:
[1] = system: IL-6 in LPS-induced RAW 264.7 cells; test: In vitro anti-inflammatory effect: IL-6; assay type: cell-based, Mouse; details: 25 μg/mL, LPS 1 μg/mL, 24 h
Outline: (§1)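 RAW 264.7 mouse macrophages grown in RPMI-1640 with 10% FBS at 37°C, 5% CO2, seeded at 2 × 10^5 cells/well. Cells were exposed to LPS (1 μg/mL) with or without test formulation for 24 h; medium-only and LPS-only wells served as control and model. Supernatants were cleared at 10,000 rpm, 4°C. TNF-α, IL-6 and NO were measured by ELISA kits; mean ± SD, n = 3.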

[2] = system: TNF-α in LPS-induced RAW 264.7 cells; test: In vitro anti-inflammatory effect: TNF-α; assay type: cell-based, Mouse; details: 25 μg/mL, LPS 1 μg/mL, 24 h
Outline: as §1

Caco-2 cells = test: Cellular uptake in Caco-2 cells; assay type: cell-based; details: Caco-2, 20 μg/mL, 1, 2 and 4 h
[3] = In vitro release study by dialysis bag method; assay type: physicochemical; details: solution formulation, water with 1% Tween 80, 37°C
Outline: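 Test compound was dissolved in water/ethanol/PEG400 (20/40/40, v/v/v). Samples equivalent to 10 mg were sealed in dialysis bags (MWCO ~14,000) and dialysed against 100 mL purified water containing 1% Tween 80 at 37°C. Medium aliquots were taken at set times and replaced with fresh medium, diluted with methanol and assayed by HPLC. Cumulative release percentage was plotted against time.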

[4] = Oral bioavailability / pharmacokinetic study in rats; assay type: in vivo, Sprague-Dawley (SD) rats; details: Sprague-Dawley, rat, plasma, iv, 8 mg/kg
Outline: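 Sprague-Dawley rats (220 ± 20 g, n = 5) were fasted overnight with water allowed, then given test compound solution i.v. at 8 mg/kg. Tail-vein blood was drawn into heparinised tubes at 0.133–12 h. Plasma was extracted with acetonitrile, dried at 30°C, reconstituted in 50% acetonitrile and run on UPLC-QTOF/MS (0.1% formic acid water/acetonitrile gradient). Parameters came from noncompartmental analysis.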

[5] = system: NO in LPS-induced RAW 264.7 cells; test: In vitro anti-inflammatory effect: NO; assay type: cell-based, Mouse; details: 25 μg/mL, LPS 1 μg/mL, 24 h
Outline: as §1

With `Oc1ccc(/C=C/c2cc(O)cc(O)c2)cc1` [Free RES, Resveratrol] the “Effect on IL-6 compared to the LPS model” value [1] was “substantially suppressed”, the “Effect on TNF-α compared to the LPS model” value [2] was “substantially suppressed” and the “Cellular uptake (intracellular RES concentration)” value (Caco-2 cells) was “rapid cellular uptake relative to RES-NPs”. The In vitro release [3] was “released completely in a very short time”, the AUC(0-t) [4] was 902 ± 33.7 ng·h/mL and the Cmax [4] was 974 ± 302 ng/mL. The MRT inf [4] was 5.27 ± 0.931 h, the Tmax [4] was 7.98 ± 3.24 min and the “Effect on NO compared to the LPS model” value [5] was “substantially suppressed”.
